Source: ChEMBL document CHEMBL3046144, “Insecticidal and fumigant activities of Cinnamomum cassia bark-derived materials against Mechoris ursulus (Coleoptera: attelabidae)” (2000)

How the values were obtained:
Assay type in all cases: functional
Attelabidae [1] = assay: Insecticidal activity against Mechoris ursulus assessed as mortality at 1 mg/paper at 25 +/- 1 degC measured after 48 hr by filter paper diffusion method
In short: (§1)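 M. ursulus larvae. Compound in 1 mL acetone applied to a filter paper (50-mm diameter), dried in a hood 2 min, then placed in the bottom of a polyethylene cup with the larvae. Controls got 1 mL acetone. Held at 25 ± 1 °C, 50-60% RH, 16L:8D. Run in triplicate, mean ± SE.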

Attelabidae [2] = assay: Insecticidal activity against Mechoris ursulus assessed as mortality at 2.5 mg/paper at 25 +/- 1 degC measured after 48 hr by filter paper diffusion method; in short: as §1
Attelabidae [3] = assay: Insecticidal activity against Mechoris ursulus assessed as mortality at 5 mg/paper at 25 +/- 1 degC measured after 48 hr by filter paper diffusion method; in short: as §1

SMILES | mortality (Attelabidae [1]) | mortality (Attelabidae [2]) | mortality (Attelabidae [3])
C=CCc1ccc(O)c(OC)c1 [EUGENOL] | 66.7% | 90% | 100%
OC/C=C/c1ccccc1 [CINNAMIC ALCOHOL] | – | – | 50%
O=C(O)/C=C/c1ccccc1 [CINNAMIC ACID] | 53.3% | 73.3% | 86.7%
O=C/C=C/c1ccccc1 [CINNAMALDEHYDE] | 83.3% | 100% | 100%
O=Cc1ccccc1O [SALICYLADEHYDE] | 74.4% | 88.9% | 100%
